In ChEMBL document CHEMBL3286203, “Reactive oxygen species (ROS) inducible DNA cross-linking agents and their effect on cancer cells and normal lymphocytes” (J Med Chem, 2014) one finds Activity, Ratio and Drug metabolism data, which are given here for two compounds.

Series [1] is described as follows: Induction of [32P]-labeled 49-mer oligonucleotide duplex DNA 12 with GNC sequence at terminus (unknown origin) interstrand cross-linking at 1 mM after 16 hrs by PAGE. Summed up: (§1)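 32P-labelled 12a (1.0 μM) annealed with 1.5 equiv of 12b in 10 mM potassium phosphate pH 7 / 100 mM NaCl (65 °C for 3 min, then slow cooling). Duplex incubated with compound (final 1 μM–5 mM), with or without H2O2, in NaCl and potassium phosphate pH 8 at room temperature for 16 h. Quenched in formamide; 20% denaturing PAGE.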

Series [2] in a line: Induction of [32P]-labeled 49-mer oligonucleotide duplex DNA 12 with GNC sequence at terminus (unknown origin) interstrand cross-linking at 50 uM after 16 hrs by PAGE in presence of H2O2. Summed up:
as §1

Series [3] is described as follows: Ratio of induction of [32P]-labeled 49-mer oligonucleotide duplex DNA 12 with GNC sequence at terminus (unknown origin) interstrand cross-linking in presence of H2O2 to induction of [32P]-labeled 49-mer oligonucleotide duplex DNA 12 with GNC sequence at terminus (unknown origin) in absence of H2O2. Summed up:
as §1

A short description of series [4]: Drug level in deuterated phosphate buffer treated with 40 mM N,N-Bis(2-chloroethyl)-4-(4,4,5,5-tetramethyl-1,3,2-dioxaborolan-2-yl)aniline after 24 hrs by 1H-NMR analysis. The format is physicochemical. Summed up:
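1H NMR of the boronate mustard (40 mM) held 24 h in deuterated potassium phosphate buffer (4.0 mM) with no H2O2. Solvent was 1.0 M deuterated potassium phosphate buffer/DMSO-d6/D2O = 2:450:48.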

Consider `CC1(C)OB(c2ccc(N(CCOS(C)(=O)=O)CCOS(C)(=O)=O)cc2)OC1(C)C`, for which the Activity was determined as 22% in series [1] and 3% in series [2]. Also, the Ratio in series [3] was 3.

Consider `CC(C)(O)C(C)(C)O`, for which, in series [4], the Drug metabolism entry is on record as “metabolite_detected”.
